Measurements gathered from unrelated publications.
Protocols differ between the studies behind these lines.

Structure (SMILES)	test system	setting	AUC(0-t) [ng·h/mL]
NCc1ccc(-c2nn(Cc3ccccc3)c3ccccc23)o1	male CD-1 mouse, plasma	oral, 10 mg/kg	891
Cc1ccc(OCC(=O)N[C@@H](Cc2c[nH]c3ccccc23)C(=O)OC(C)C)cc1	male Sprague-Dawley mouse, plasma	intravenous, 10 mg/kg	2460
NCc1ccc(-c2nn(Cc3ccncc3)c3ccccc23)o1	male CD-1 mouse, plasma	intravenous, 5 mg/kg	1050
OCc1nc2ccc(NCc3ccc(C(F)(F)F)cc3)cc2[nH]1	male BALB/c mouse, plasma	intravenous, 1 mg/kg	482
C[C@@H](CN1CCC(n2c(=O)[nH]c3cc(Cl)ccc32)CC1)NC(=O)c1ccc2ccccc2c1	male CD-1 mouse, brain	intravenous, 1 mg/kg, single dose	0.302
CCOC(=O)c1c(NC(=O)CNC(C)C)sc2c1CCCCC2	male mouse, plasma	intraperitoneal, 5 mg/kg, single dose	300
Cc1cc(-c2ccnc3[nH]cc(F)c23)cc(F)c1[C@@]1(O)[C@H](C)CN(C(=O)CN)C[C@@H]1C	male CD-1 mouse, plasma	intravenous, 1 mg/kg	18400
OCc1ccc(-c2nn(Cc3ccccc3)c3ccccc23)o1	male CD-1 mouse, plasma	intravenous, 5 mg/kg	1070
Cc1ncsc1-c1ccc([C@H](C)NC(=O)[C@@H]2C[C@@H](O)CN2C(=O)[C@@H](NC(=O)CCCCCCCCCCC(=O)NCCCn2cc(-c3ccc4c(c3)CCN4C(=O)Cc3cccc(OC(F)(F)F)c3)c3c(N)ncnc32)C(C)(C)C)cc1	mouse, plasma	intravenous, 1 mg/kg	835
COC1=CC(c2ccc[nH]2)=N/C1=C\c1[nH]c(Cc2ccc(OC(F)(F)F)cc2)cc1Cc1ccc(OC(F)(F)F)cc1	male CD-1 mouse, liver	oral, 40 mg/kg, single dose	494000
Cc1cc(-c2ccnc3[nH]cc(F)c23)cc(F)c1[C@@]1(O)[C@H](C)CN(C2CCS(=O)(=O)CC2)C[C@@H]1C	male CD-1 mouse, plasma	intravenous, 1 mg/kg	3020
Cc1nc2ccc(OCc3ccc(C(F)(F)F)cc3)cc2[nH]1	male BALB/c mouse, plasma	intravenous, 1 mg/kg	3800
O=C1CCC(N2Cc3cc(C4CCN(Cc5ccccc5)CC4)ccc3C2=O)C(=O)N1 (stereo not drawn)	male CD-1 mouse, plasma	oral, 3 mg/kg	594
Cc1ncsc1-c1ccc([C@H](CC(=O)N2CC3(C2)CN(c2ccc(C#Cc4ccc(C(=O)N5CCC(n6cc(-c7ccc8c(c7)CCN8C(=O)Cc7cccc(OC(F)(F)F)c7)c7c(N)ncnc76)CC5)cc4)cn2)C3)NC(=O)[C@@H]2C[C@@H](O)CN2C(=O)[C@@H](NC(=O)C2(F)CC2)C(C)(C)C)cc1	male C57BL/6 mouse, plasma	intravenous, 1 mg/kg	5920
CCCC[C@@H](NC(=O)[C@@H](Cc1cn(C(=O)OC)c2ccccc12)NC(=O)[C@H](CC(C)(C)C)NC(=O)N1[C@H](C)CCC[C@@H]1C)C(=O)O	male CD-1 mouse, plasma	intravenous, 3 mg/kg	225
COC1=CC(c2ccc[nH]2)=N/C1=C\c1cc(Cc2ccc(OC(F)(F)F)cc2)c(C)[nH]1.Cl	male CD-1 mouse, plasma	oral, 40 mg/kg, single dose	8220
CO[C@H]1/C=C/O[C@@]2(C)Oc3c(C)c(O)c4c(c3C2=O)C2=NC3(CCN(CC(C)C)CC3)NC2=C(NC(=O)/C(C)=C\C=C\[C@H](C)[C@H](O)[C@@H](C)[C@@H](O)[C@@H](C)[C@H](OC(C)=O)[C@@H]1C)C4=O	female CD-1 mouse, plasma	oral, 10 mg/kg	11200
CN(C)C(=O)c1cc2cnc(Nc3ccc(-c4ccc5c(=O)cc(N6CCOCC6)oc5c4)cc3)nc2n1C1CCCC1.Cl	BALB/c mouse, plasma	oral, 20 mg/kg	7480
